Activity calls are given as the source filed them. The calls are words filed in the database; no cut-off is given here.
Experiments:
Acinetobacter baumannii [1] = experiment: Dark toxicity against wild type Acinetobacter baumannii AB007 assessed as reduction in bacterial load at 1 to 20 uM incubated for 30 mins; format: organism-based; conditions: in vitro, 0.5 h
How it was run: (§1)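 A. baumannii AB007 was exposed to compound at 1-20 μM, with or without red-light illumination, alongside dark controls. Survival fraction came from CFU counts. Mean ± SEM from three independent experiments.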

Escherichia coli [2] = experiment: Dark toxicity against wild type Escherichia coli K-12 assessed as reduction in bacterial load at 1 to 20 uM incubated for 30 mins; format: organism-based; conditions: in vitro, 0.5 h
How it was run: (§2)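 E. coli K-12 and isogenic TolC knockout JW5503-1 were exposed to compound at 1-20 μM, then illuminated with 652 nm red light at 100 mW/cm2 to 6 J/cm2, or kept dark. Serially diluted aliquots were plated for CFU and survival fraction determined. Mean ± SEM from three independent experiments.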

Acinetobacter baumannii [3] = experiment: (§3) Photodynamic antibacterial activity against Acinetobacter baumannii AB Iraqi 007 infected in BALB/c mouse needle back-scratch wound abrasion infection model assessed as reduction in bacterial load in shaved dorsal surfaces of mouse after 15 mins followed by up to 120 J/cm'2 irradiation with red light over 20 mins measured after 1 day by bioluminescence imaging method; format: functional; set-up: scale not given: the % may be the effect or the level left
How it was run: (§4)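 Bioluminescent A. baumannii inoculated into needle-scratch wounds on shaved mouse backs. Sites got 40 μL of a 250 μM stock of compound, then 652 nm red light at 0, 12, 36, 84, 108 and 120 J/cm2, or were kept dark (dark controls). Normalized wound RLU (mean ± SEM, 4-6 mice/group) was imaged during illumination, then daily for 14 days.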

Acinetobacter baumannii [4] = experiment: as §3, with “36” for “up to 120”, “mins” for “mins measured after 1 day”; format: functional; set-up: scale not given: the % may be the effect or the level left; how it was run: as §4
Escherichia coli [5] = experiment: Photodynamic antibacterial activity against wild type Escherichia coli K-12 assessed as bacterial killing at 10 uM incubated for 30 mins followed by 6 J/cm'2 irradiation with red light relative to control; format: functional; how it was run: as §2
Escherichia coli [6] = experiment: Dark toxicity against enteropathogenic Escherichia coli WS2572 infected in BALB/c mouse full-thickness third-degree burn infection model assessed as reduction in bacterial load in shaved dorsal surfaces of mouse after 15 mins measured after 1 day by bioluminescence imaging method; format: organism-based; conditions: in vivo
How it was run: (§5)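 Mouse full-thickness third-degree burn on the shaved back, inoculated with bioluminescent EPEC WS2572. Wounds got 40 μL of 250 μM stock compound, then 652 nm red light at 0, 12, 36, 84, 108 and 120 J/cm2 or no light. Normalized wound RLU (mean ± SEM, 4-6 mice/group) was imaged during illumination and daily for 14 days after.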

Acinetobacter baumannii [7] = experiment: Dark toxicity against Acinetobacter baumannii AB Iraqi 007 infected in BALB/c mouse needle back-scratch wound abrasion infection model assessed as reduction in bacterial load in shaved dorsal surfaces of mouse measured after 15 mins by bioluminescence imaging method; format: organism-based; set-up: scale not given: the % may be the effect or the level left; conditions: in vivo, 0.25 h; how it was run: as §4
Escherichia coli [8] = experiment: (§6) Photodynamic antibacterial activity against enteropathogenic Escherichia coli WS2572 infected in BALB/c mouse full-thickness third-degree burn infection model assessed as reduction in bacterial load in shaved dorsal surfaces of mouse after 15 mins followed by up to 120 J/cm'2 irradiation with red light over 20 mins by bioluminescence imaging method; format: functional; set-up: scale not given: the % may be the effect or the level left; how it was run: as §5
Acinetobacter baumannii [9] = experiment: Dark toxicity against Acinetobacter baumannii AB Iraqi 007 infected in BALB/c mouse needle back-scratch wound abrasion infection model assessed as bacterial load in shaved dorsal surfaces of mouse after 15 mins measured after 1 day by bioluminescence imaging method; format: organism-based; conditions: in vivo; how it was run: as §4
Acinetobacter baumannii [10] = experiment: Dark toxicity against Acinetobacter baumannii AB Iraqi 007 infected in BALB/c mouse needle back-scratch wound abrasion infection model assessed as reduction in bacterial load in shaved dorsal surfaces of mouse after 15 mins measured after 12 days by bioluminescence imaging method; format: organism-based; conditions: in vivo; how it was run: as §4
Escherichia coli [11] = experiment: Dark toxicity against TolC deficient Escherichia coli JW5503-1 assessed as reduction in bacterial load at 1 to 20 uM incubated for 30 mins; format: organism-based; conditions: in vitro, 0.5 h; how it was run: as §2
Escherichia coli [12] = experiment: Photodynamic antibacterial activity against wild type Escherichia coli K-12 assessed as bacterial killing at 20 uM incubated for 30 mins followed by 6 J/cm'2 irradiation with red light relative to control; format: functional; how it was run: as §2
Escherichia coli [13] = experiment: Photodynamic antibacterial activity against TolC deficient Escherichia coli JW5503-1 assessed as bacterial killing at 20 uM incubated for 30 mins followed by 6 J/cm'2 irradiation with red light relative to control; format: functional; how it was run: as §2
Escherichia coli [14] = experiment: Dark toxicity against enteropathogenic Escherichia coli WS2572 infected in BALB/c mouse full-thickness third-degree burn infection model assessed as reduction in bacterial load in shaved dorsal surfaces of mouse measured after 15 mins by bioluminescence imaging method; format: organism-based; set-up: scale not given: the % may be the effect or the level left; conditions: in vivo, 0.25 h; how it was run: as §5
Acinetobacter baumannii [15] = experiment: as §3, with “up to 6 days” for “after 1 day”; format: functional, organism-based; how it was run: as §4
Escherichia coli [16] = experiment: Photodynamic antibacterial activity against TolC deficient Escherichia coli JW5503-1 assessed as bacterial killing at 10 uM incubated for 30 mins followed by 6 J/cm'2 irradiation with red light relative to control; format: functional; how it was run: as §2
Acinetobacter baumannii [17] = experiment: Photodynamic antibacterial activity against wild type Acinetobacter baumannii AB007 assessed as bacterial killing at 20 uM incubated for 30 mins followed by 6 J/cm'2 irradiation with red light relative to control; format: functional; how it was run: as §1
Acinetobacter baumannii [18] = experiment: as §3, with “84” for “up to 120”, “mins” for “mins measured after 1 day”; format: functional, organism-based; how it was run: as §4
Acinetobacter baumannii [19] = experiment: as §3, with “10 days” for “1 day”; format: functional, organism-based; how it was run: as §4
Escherichia coli [20] = experiment: as §6, with “20 mins measured after 12 days by bioluminescence” for “20 mins by bioluminescence”; format: functional, organism-based; how it was run: as §5
Acinetobacter baumannii [21] = experiment: as §3, with “108” for “up to 120”, “mins” for “mins measured after 1 day”; format: functional, organism-based; how it was run: as §4
Escherichia coli [22] = experiment: as §6, with “20 mins measured after 1 day by bioluminescence” for “20 mins by bioluminescence”; format: functional, organism-based; how it was run: as §5
Escherichia coli [23] = experiment: as §6, with “36” for “up to 120”; format: functional; set-up: scale not given: the % may be the effect or the level left; how it was run: as §5
Escherichia coli [24] = experiment: as §6, with “84” for “up to 120”; format: functional, organism-based; how it was run: as §5
Escherichia coli [25] = experiment: as §6, with “20 mins measured after 10 days by bioluminescence” for “20 mins by bioluminescence”; format: functional, organism-based; how it was run: as §5

Compound: CN(C)c1ccc2nc3ccc(N(C)C)cc3[s+]c2c1.[Cl-] [METHYLENE BLUE ANHYDROUS]
- Activity (Acinetobacter baumannii [1]): Non-Toxic
- Activity (Escherichia coli [2]): Non-Toxic
- Activity (Acinetobacter baumannii [3]): >50%
- Activity (Acinetobacter baumannii [4]): 50%
- LCK (Escherichia coli [5]): 2
- Activity (Escherichia coli [6]): Not Active
- Activity (Acinetobacter baumannii [7]): < 25%
- Activity (Escherichia coli [8]): 90%
- Activity (Acinetobacter baumannii [9]): > 50%
- Activity (Acinetobacter baumannii [10]): Toxic
- Activity (Escherichia coli [11]): Non-Toxic
- LCK (Escherichia coli [12]): 2.5
- LCK (Escherichia coli [13]): 3.5
- Activity (Escherichia coli [14]): 25%

Compound: CN(CCN(C)c1ccc2nc3ccc(N(C)C)cc3[s+]c2c1)Cc1ccc(-c2cc3cc([N+](=O)[O-])ccc3[nH]2)cc1.[Cl-]
- Activity (Acinetobacter baumannii [15]): Active
- Activity (Acinetobacter baumannii [1]): Non-Toxic
- Activity (Escherichia coli [2]): Non-Toxic
- LCK (Escherichia coli [16]): 2
- Activity (Acinetobacter baumannii [4]): 95%
- LCK (Escherichia coli [5]): 2
- Activity (Acinetobacter baumannii [7]): < 25%
- Activity (Acinetobacter baumannii [9]): > 50%
- Activity (Acinetobacter baumannii [10]): Toxic
- Activity (Escherichia coli [11]): Non-Toxic
- Activity (Acinetobacter baumannii [17]): Active
- LCK (Escherichia coli [12]): 4
- Activity (Acinetobacter baumannii [18]): Active
- LCK (Escherichia coli [13]): 7

Compound: CN(C)c1ccc2nc3ccc(=[N+](C)C)cc-3sc2c1
- Activity (Acinetobacter baumannii [19]): Active
- Activity (Escherichia coli [16]): Active
- Activity (Escherichia coli [20]): Active
- Activity (Acinetobacter baumannii [17]): Active
- Activity (Acinetobacter baumannii [21]): Active
- Activity (Escherichia coli [22]): inactive

Compound: CN(CCN(C)c1ccc2nc3ccc(N(C)C)cc3[s+]c2c1)C(=O)c1ccc(-c2cc3cc([N+](=O)[O-])ccc3[nH]2)cc1.[Cl-]
- Activity (Escherichia coli [23]): 80%
- Activity (Escherichia coli [24]): Active
- Activity (Acinetobacter baumannii [1]): Non-Toxic
- Activity (Escherichia coli [2]): Non-Toxic
- Activity (Escherichia coli [25]): Active
- LCK (Escherichia coli [16]): 6
- LCK (Escherichia coli [5]): 4
- Activity (Escherichia coli [11]): Non-Toxic
- LCK (Acinetobacter baumannii [17]): 4
- LCK (Escherichia coli [12]): 6
- Activity (Escherichia coli [13]): Active
- Activity (Escherichia coli [14]): 40%

Compound: CN(CCCOc1ccccc1NC(=O)Nc1ccc2ccccc2c1)CCN(C)c1ccc2nc3ccc(N(C)C)cc3[s+]c2c1.[Cl-]
- Activity (Acinetobacter baumannii [1]): Non-Toxic
- Activity (Escherichia coli [2]): Non-Toxic
- Activity (Escherichia coli [11]): Non-Toxic
- LCK (Acinetobacter baumannii [17]): 4
- LCK (Escherichia coli [12]): 3
- LCK (Escherichia coli [13]): 4.5

From ChEMBL document CHEMBL4229340, “Attaching NorA efflux pump inhibitors to methylene blue enhances antimicrobial photodynamic inactivation of Escherichia coli and Acinetobacter baumannii in vitro and in vivo” (Bioorg Med Chem Lett, 2018)
